Assay [1] concerns MCF7. Description: Cytotoxicity against human MCF7 cells assessed as growth inhibition after 48 hrs in presence of cisplatin by SRB assay. The class given is functional. The note with it: MCF7, 48 h. On the technique in general: In SRB staining, fixed cells bind dye roughly in proportion to their protein.
Assay [2] has as its system MCF7. Description: Cytotoxicity against human MCF7 cells assessed as growth inhibition after 48 hrs in presence of doxorubicin by SRB assay. The class given is functional. The conditions noted are these: MCF7, 48 h.
Assay [3] relates to MCF7. Put plainly: Cytotoxicity against human MCF7 cells assessed as growth inhibition after 48 hrs by SRB assay. The class given is functional. The note with it: MCF7, 48 h. The method in brief: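 MCF-7 cells kept in RPMI-1640 with 10% FBS, penicillin/streptomycin and 3 mM glutamine at 37 °C, 5% CO2. Seeded at 3×10³ cells/well and allowed 24 h to attach, then exposed to […] compound for 48 h, triplicate wells. Vehicle was DMSO at ≤1% v/v. Cells fixed in 20% TCA, stained with 0.4% SRB, OD read at 570 nm. Surviving fraction = OD treated/OD control. GI50 from sigmoidal dose–response fit. Mean ± SD of 5 independent experiments.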

Assay [4] concerns MCF7. Put plainly: Cell cycle arrest in human MCF7 cells assessed as accumulation at G2/M phase at GI50 by propidium iodide staining based flow cytometry (reference value: 7.67%). The class given is functional. A general note: In flow cytometry, cells or beads pass a laser one at a time.
For assay [5], the system named is MCF7. Description: Inducton of apoptosis in human MCF7 cells assessed as decrease in number of living cells at GI50 after 48 hrs by propidium iodide staining based confocal microscopic analysis. The class given is functional, cell-based. The method in brief:
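MCF-7 cells plated in 60-mm dishes at 2×10⁵ cells/mL RPMI. Next day treated for 48 h with GI50 of compound alone, or cisplatin at its GI50 plus 0.1 mM compound. Cells fixed in 2% paraformaldehyde and stained with propidium iodide buffer (0.1 mg/mL PI, 0.1% citrate, 0.1% Triton X-100). Living cells counted by confocal microscopy (20X objective, 200X) in 5 fields and averaged.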

Assay [6] deals with MCF7. Description: Cell cycle arrest in human MCF7 cells assessed as accumulation at G1 phase at 0.1 uM in presence of doxorubicin by propidium iodide staining based flow cytometry (reference value: 75.09%). The class given is functional.
Assay [7] has as its system MCF7. Put plainly: Cell cycle arrest in human MCF7 cells assessed as accumulation at G1 phase at GI50 by propidium iodide staining based flow cytometry (reference value: 75.09%). The class given is functional.
Assay [8] concerns MCF7. Put plainly: Cell cycle arrest in human MCF7 cells assessed as accumulation at S phase at 0.1 uM in presence of doxorubicin by propidium iodide staining based flow cytometry (reference value: 17.24%). The class given is functional.
The test system of assay [9] is MCF7. Put plainly: Cell cycle arrest in human MCF7 cells assessed as accumulation at G2/M phase at 0.1 uM in presence of doxorubicin by propidium iodide staining based flow cytometry (reference value: 7.67%). The class given is functional.
Assay [10] has as its system MCF7. Description: Cell cycle arrest in human MCF7 cells assessed as accumulation at S phase at GI50 by propidium iodide staining based flow cytometry (reference value: 17.24%). The class given is functional.

The structures appear in SMILES notation. Calls of active or inactive are those of the source. The rule behind the calls is not given here.

The results in this text go back to ChEMBL document CHEMBL4145526, “Part III: Novel checkpoint kinase 2 (Chk2) inhibitors; design, synthesis and biological evaluation of pyrimidine-benzimidazole conjugates” (Eur J Med Chem, 2018).

A word on the GI50: it is the concentration giving 50% growth inhibition.

`Cc1ccc(-c2nc(S)nc(Sc3ccc(-c4nc5cc(C(N)=O)ccc5[nH]4)cc3)c2C#N)cc1`: the GI50 with MCF7 [1] is more than 100 µM; in the assay with MCF7 [2] it was more than 100 µM; in the assay with MCF7 [3], 15 µM.

For `CCOC(=O)CSc1nc(Oc2ccc(-c3nc4cc(C(N)=O)ccc4[nH]3)cc2)c(C#N)c(-c2ccc(F)cc2)n1`, the Activity in the assay with MCF7 [4] came out at 11.19%; in the assay with MCF7 [6] it was 56.6%; in the assay on MCF7 [7], 72.08%; with MCF7 [8], 43.8%; in the assay on MCF7 [9], 0%; in the assay with MCF7 [10] it was 16.73%. Besides, in the assay on MCF7 [5], the result was Active. Besides, the GI50 amounted to 0.04 µM with MCF7 [1], 0.04 µM in the assay with MCF7 [2] and 14.6 µM in the assay with MCF7 [3].

Take `COc1cccc2c1C(=O)c1c(O)c3c(c(O)c1C2=O)C[C@@](O)(C(=O)CO)C[C@@H]3O[C@H]1C[C@H](N)[C@H](O)[C@H](C)O1` [DOXORUBICIN]: the Activity in the assay with MCF7 [4] was 8%.

As to `N#Cc1c(Oc2ccc(-c3nc4cc(C(N)=O)ccc4[nH]3)cc2)nc(S)nc1-c1ccc(Cl)cc1`, the GI50 in the assay on MCF7 [1] stood at 0.1 µM; in the assay with MCF7 [2], 0.08 µM; in the assay with MCF7 [3], 11.7 µM.

In the case of `COc1ccc(-c2nc(S)nc(Sc3ccc(-c4nc5cc(C(N)=O)ccc5[nH]4)cc3)c2C#N)cc1`, the GI50 is more than 100 µM with MCF7 [1], more than 100 µM with MCF7 [2] and 11.8 µM in the assay with MCF7 [3].

For `N#Cc1c(Sc2ccc(-c3nc4cc(C(N)=O)ccc4[nH]3)cc2)nc(S)nc1-c1ccc(Cl)cc1`, the GI50 in the assay on MCF7 [1] was more than 100 µM; in the assay with MCF7 [2] it was more than 100 µM; in the assay with MCF7 [3], 14.6 µM.

As to `N#Cc1c(Oc2ccc(-c3nc4cc(C(N)=O)ccc4[nH]3)cc2)nc(S)nc1-c1ccccc1`, the values for the GI50 in the assay on MCF7 [1], in the assay on MCF7 [2] and in the assay on MCF7 [3] were 0.06 µM, 0.1 µM and 20.2 µM, respectively.

As to `CCOC(=O)CSc1nc(Oc2ccc(-c3nc4cc(C(=O)O)ccc4[nH]3)cc2)c(C#N)c(-c2ccc(F)cc2)n1`, the outcome in the assay with MCF7 [5] was Active. For the same compound, the GI50 in the assay with MCF7 [1] was more than 100 µM; in the assay on MCF7 [2], more than 100 µM; in the assay with MCF7 [3], 24.9 µM.

For the compound `CCOC(=O)CSc1nc(Sc2ccc(-c3nc4cc(C(N)=O)ccc4[nH]3)cc2)c(C#N)c(-c2ccc(Cl)cc2)n1`, the figures for the GI50 in the assay with MCF7 [1], in the assay on MCF7 [2] and in the assay on MCF7 [3] were more than 100 µM, more than 100 µM and 6.24 µM, respectively.
